Assay [1] has as its system P. falciparum 3D7 (chloroquine-sensitive). It counts as cell-based. Particulars: Plasmodium falciparum, 3D7, Erythrocyte, 48 h, read-out: ED50 (nM) 3D7. In outline: (§1)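 Parasites cultured in type A+ human erythrocytes (2% hematocrit) in RPMI-1640 with 20% heat-inactivated type A+ human plasma, under 5% CO2/5% O2/90% N2. Test compound in DMSO added to culture at 0.5% parasitemia and 0.5% hematocrit. Incubated 37 °C for 48 h, then [8-3H]hypoxanthine (0.3 µCi) added for a further 24 h. Cells harvested to filter mats and counted by β-scintillation. Uninfected-erythrocyte background subtracted; DMSO-only wells taken as 100% growth. ED50 from linear regression of incorporation vs concentration.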

For assay [2], the system named is P. falciparum K1 (chloroquine-resistant, pyrimethamine-resistant). It counts as cell-based. The conditions noted are these: Plasmodium falciparum, K1, Erythrocyte, 48 h, read-out: ED50 (nM) K1. The method, boiled down: as §1

As for `Cn1cnc(S(=O)(=O)N(Cc2ccccc2)[C@@H]2CCC[C@@H]2N(Cc2cncn2C)c2ccc(C#N)cc2)c1` (racemic) [6a, (±)-[N-Benzyl-N-{cis-2-[(4-cyanophenyl)(3-methyl-3H-imidazol-4-ylmethyl)amino]cyclopentyl}]-1-methyl-1H-imidazole-4-sulfonamide], the IC50 in assay [1] was greater than 5000 nM; in assay [2], 2400 nM.

Regarding `Cc1ccccc1CN([C@@H]1CCC[C@@H]1N(Cc1cncn1C)c1ccc(C#N)cc1)S(=O)(=O)c1cn(C)cn1` (racemic) [6b, (±)-[N-(2-Methylbenzyl)-N-{cis-2-[(4-cyanophenyl)(3-methyl-3H-imidazol-4-ylmethyl)amino]cyclopentyl}]-1-methyl-1H-imidazole-4-sulfonamide], the IC50 in assay [1] and in assay [2] was 2800 nM throughout.

As to `Cn1cnc(S(=O)(=O)N(Cc2ccsc2)[C@@H]2CCC[C@@H]2N(Cc2cncn2C)c2ccc(C#N)cc2)c1` (racemic) [6c, (±)-[N-(Thiophen-3-ylmethyl)-N-{cis-2-[(4-cyanophenyl)(3-methyl-3H-imidazol-4-ylmethyl)amino]cyclopentyl}]-1-methyl-1H-imidazole-4-sulfonamide], the IC50 in assay [1] is greater than 5000 nM; in assay [2] it was 4200 nM.

Turning to `Cn1cnc(S(=O)(=O)N(CC2CCN(c3ncccn3)CC2)[C@@H]2CCC[C@@H]2N(Cc2cncn2C)c2ccc(C#N)cc2)c1` (racemic) [6e, (±)-[N-{N-(2-Pyrimidinyl)-piperidin-4-ylmethyl}-N-{cis-2-[(4-cyanophenyl)(3-methyl-3H-imidazol-4-ylmethyl)amino]cyclopentyl}]-1-methyl-1H-imidazole-4-sulfonamide], the IC50 in assay [1] came out at 3000 nM; in assay [2], 2500 nM.

Take `Cn1cnc(S(=O)(=O)N(Cc2ccccc2)[C@H]2CCC[C@@H]2N(Cc2cncn2C)c2ccc(C#N)cc2)c1` (racemic) [7a, (±)-[N-Benzyl-N-{trans-2-[(4-cyanophenyl)(3-methyl-3H-imidazol-4-ylmethyl)amino]cyclopentyl}]-1-methyl-1H-imidazole-4-sulfonamide]: the IC50 in assay [1] was determined as 3100 nM.

For the molecule `Cc1ccccc1CN([C@H]1CCC[C@@H]1N(Cc1cncn1C)c1ccc(C#N)cc1)S(=O)(=O)c1cn(C)cn1` (racemic) [7b, (±)-[N-(2-Methylbenzyl)-N-{trans-2-[(4-cyanophenyl)(3-methyl-3H-imidazol-4-ylmethyl)amino]cyclopentyl}]-1-methyl-1H-imidazole-4-sulfonamide], the IC50 in assay [1] turned out to be 3000 nM; in assay [2] it was 3200 nM.

For the molecule `Cn1cnc(S(=O)(=O)N(Cc2ccsc2)[C@H]2CCC[C@@H]2N(Cc2cncn2C)c2ccc(C#N)cc2)c1` (racemic) [7c, (±)-[N-(Thiophen-3-ylmethyl)-N-{trans-2-[(4-cyanophenyl)(3-methyl-3H-imidazol-4-ylmethyl)amino]cyclopentyl}]-1-methyl-1H-imidazole-4-sulfonamide], the IC50 in assay [1] and in assay [2] was 2700 nM each time.

For `Cn1cnc(S(=O)(=O)N(CC2CCN(c3ncccn3)CC2)[C@H]2CCC[C@@H]2N(Cc2cncn2C)c2ccc(C#N)cc2)c1` (racemic) [7e, (±)-[N-{N-(2-Pyrimidinyl)-piperidin-4-ylmethyl}-N-{trans-2-[(4-cyanophenyl)(3-methyl-3H-imidazol-4-ylmethyl)amino]cyclopentyl}]-1-methyl-1H-imidazole-4-sulfonamide], the figures for the IC50 in assay [1] and in assay [2] were 2600 nM and 750 nM, respectively.

For `Cn1cnc(S(=O)(=O)N(Cc2ccccc2)[C@H]2CC[C@@H](N(Cc3cncn3C)c3ccc(C#N)cc3)C2)c1` (racemic) [8a, (±)-[N-Benzyl-N-{cis-3-[(4-cyanophenyl)(3-methyl-3H-imidazol-4-ylmethyl)amino]cyclopentyl}]-1-methyl-1H-imidazole-4-sulfonamide], the IC50 in assay [1] worked out at 700 nM; in assay [2], 800 nM.

Turning to `Cc1ccccc1CN([C@H]1CC[C@@H](N(Cc2cncn2C)c2ccc(C#N)cc2)C1)S(=O)(=O)c1cn(C)cn1` (racemic) [8b, (±)-[N-(2-Methylbenzyl)-N-{cis-3-[(4-cyanophenyl)(3-methyl-3H-imidazol-4-ylmethyl)amino]cyclopentyl}]-1-methyl-1H-imidazole-4-sulfonamide], the IC50 came to 2400 nM in assay [1] and 2600 nM in assay [2].

With `Cn1cnc(S(=O)(=O)N(Cc2ccsc2)[C@H]2CC[C@@H](N(Cc3cncn3C)c3ccc(C#N)cc3)C2)c1` (racemic) [8c, (±)-[N-(Thiophen-3-ylmethyl)-N-{cis-3-[(4-cyanophenyl)(3-methyl-3H-imidazol-4-ylmethyl)amino]cyclopentyl}]-1-methyl-1H-imidazole-4-sulfonamide], the IC50 is 2400 nM in assay [1] and 2500 nM in assay [2].

Take `Cn1cnc(S(=O)(=O)N(CC2CCN(C(=O)OC(C)(C)C)CC2)[C@H]2CC[C@@H](N(Cc3cncn3C)c3ccc(C#N)cc3)C2)c1` (racemic) [8d, (±)-[N-(N-tert-Butoxycarbonylpiperidin-4-ylmethyl)-N-{cis-3-[(4-cyanophenyl)-(3-methyl-3H-imidazol-4-ylmethyl)amino]cyclopentyl}]-1-methyl-1H-imidazole-4-sulfonamide]: the IC50 in assay [1] was found to be 300 nM.

Regarding `Cn1cnc(S(=O)(=O)N(CC2CCN(c3ncccn3)CC2)[C@H]2CC[C@@H](N(Cc3cncn3C)c3ccc(C#N)cc3)C2)c1` (racemic) [8e, (±)-[N-{N-(2-Pyrimidinyl)-piperidin-4-ylmethyl}-N-{cis-3-[(4-cyanophenyl)(3-methyl-3H-imidazol-4-ylmethyl)amino]cyclopentyl}]-1-methyl-1H-imidazole-4-sulfonamide], the IC50 was 600 nM in assay [1] and 720 nM in assay [2].

Consider `Cn1cnc(S(=O)(=O)N(Cc2ccccc2)[C@@H]2CC[C@@H](N(Cc3cncn3C)c3ccc(C#N)cc3)C2)c1` (racemic) [9a, (±)-[N-Benzyl-N-{trans-3-[(4-cyanophenyl)(3-methyl-3H-imidazol-4-ylmethyl)amino]cyclopentyl}]-1-methyl-1H-imidazole-4-sulfonamide], for which, in assay [1], the IC50 stood at 340 nM.

In the case of `Cc1ccccc1CN([C@@H]1CC[C@@H](N(Cc2cncn2C)c2ccc(C#N)cc2)C1)S(=O)(=O)c1cn(C)cn1` (racemic) [9b, (±)-[N-(2-Methylbenzyl)-N-{trans-3-[(4-cyanophenyl)(3-methyl-3H-imidazol-4-ylmethyl)amino]cyclopentyl}]-1-methyl-1H-imidazole-4-sulfonamide], the IC50 came out at 2400 nM in assay [1] and 2200 nM in assay [2].

In the case of `Cn1cnc(S(=O)(=O)N(Cc2ccsc2)[C@@H]2CC[C@@H](N(Cc3cncn3C)c3ccc(C#N)cc3)C2)c1` (racemic) [9c, (±)-[N-(Thiophen-3-ylmethyl)-N-{trans-3-[(4-cyanophenyl)(3-methyl-3H-imidazol-4-ylmethyl)amino]cyclopentyl}]-1-methyl-1H-imidazole-4-sulfonamide], the IC50 in assay [1] worked out at 1500 nM; in assay [2], 1200 nM.

In the case of `Cn1cnc(S(=O)(=O)N(CC2CCN(C(=O)OC(C)(C)C)CC2)[C@@H]2CC[C@@H](N(Cc3cncn3C)c3ccc(C#N)cc3)C2)c1` (racemic) [9d, (±)-[N-(N-tert-Butoxycarbonylpiperidin-4-ylmethyl)-N-{trans-3-[(4-cyanophenyl)(3-methyl-3H-imidazol-4-ylmethyl)amino]cyclopentyl}]-1-methyl-1H-imidazole-4-sulfonamide], the IC50 was 310 nM in assay [1] and 80 nM in assay [2].

For `Cn1cnc(S(=O)(=O)N(CC2CCN(c3ncccn3)CC2)[C@@H]2CC[C@@H](N(Cc3cncn3C)c3ccc(C#N)cc3)C2)c1` (racemic) [9e, (±)-[N-{N-(2-Pyrimidinyl)-piperidin-4-ylmethyl}-N-{trans-3-[(4-cyanophenyl)(3-methyl-3H-imidazol-4-ylmethyl)amino]cyclopentyl}]-1-methyl-1H-imidazole-4-sulfonamide], the IC50 was determined as 2600 nM in assay [1] and 1500 nM in assay [2].

In the case of `Cn1cnc(S(=O)(=O)N(CCCN(Cc2cncn2C)c2ccc(C#N)cc2)Cc2ccccc2)c1` [2a, [N-Benzyl-N-3-{(4-cyanophenyl)(3-methyl-3H-imidazol-4-ylmethyl)amino}propyl]-1-methyl-1H-imidazole-4-sulfonamide], the IC50 in assay [1] was 3100 nM.

For `Cc1ccccc1CN(CCCN(Cc1cncn1C)c1ccc(C#N)cc1)S(=O)(=O)c1cn(C)cn1` [2b, [N-(2-Methylbenzyl)-N-3-{(4-cyanophenyl)(3-methyl-3H-imidazol-4-ylmethyl)amino}propyl]-1-methyl-1H-imidazole-4-sulfonamide], the IC50 in assay [1] and in assay [2] was 2900 nM in each case.

With `Cn1cnc(S(=O)(=O)N(CCCN(Cc2cncn2C)c2ccc(C#N)cc2)Cc2ccsc2)c1` [2c, [N-(Thiophen-3-ylmethyl)-N-3-{(4-cyanophenyl)(3-methyl-3H-imidazol-4-ylmethyl)amino}propyl]-1-methyl-1H-imidazole-4-sulfonamide], the IC50 amounted to 2800 nM in assay [1] and 2200 nM in assay [2].

Take `Cn1cnc(S(=O)(=O)N(CCCN(Cc2cncn2C)c2ccc(C#N)cc2)CC2CCN(c3ncccn3)CC2)c1` [2e, [N-{N-(2-Pyrimidinyl)-piperidin-4-ylmethyl}-N-3-{(4-cyanophenyl)(3-methyl-3H-imidazol-4-ylmethyl)amino}propyl]-1-methyl-1H-imidazole-4-sulfonamide]: the IC50 in assay [1] was 1300 nM.

Turning to `Cn1cnc(S(=O)(=O)N(Cc2ccccc2)[C@H]2CC[C@H](N(Cc3cncn3C)c3ccc(C#N)cc3)CC2)c1` [11a, (±)-[N-Benzyl-N-{trans-4-[(4-cyanophenyl)(3-methyl-3H-imidazol-4-ylmethyl)amino]cyclohexyl}]-1-methyl-1H-imidazole-4-sulfonamide], the IC50 in assay [2] stood at 1800 nM.

Source of the values: publication PMC3049929 (Journal of medicinal chemistry, 2008).
